The source made the active and inactive calls. The calls are words filed in the database; no cut-off is given here.
How the values were obtained:
[1] = Selectivity for antagonist activity at human mu opioid receptor to kappa opioid receptor expressed in CHO cells by [35S]GTP-gamma-S assay; assay type: functional
[2] = Selectivity for antagonist activity at human delta opioid receptor to kappa opioid receptor expressed in CHO cells by [35S]GTP-gamma-S assay; assay type: functional
[3] = molecular target: Mu-type opioid receptor (Homo sapiens) (UniProt P35372); test: Antagonist activity at human mu opioid receptor expressed in CHO cells by [35S]GTP-gamma-S assay; assay type: functional, cell-based
[4] = molecular target: Kappa-type opioid receptor (Homo sapiens) (UniProt P41145); test: Antagonist activity at human kappa opioid receptor expressed in CHO cells by [35S]GTP-gamma-S assay; assay type: functional, cell-based
In short: (§1)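 Ke from rightward shift of the agonist concentration–response curve (DAMGO μ, DPDPE δ, U69,593 κ) by one fixed concentration of test compound; membranes from stably transfected CHO cells, 0.1 nM [35S]GTPγS, 10 μM GDP, 50 mM HEPES pH 7.4, 1 h room temperature, duplicates, filtration then scintillation counting; EC50s by three-parameter logistic fit, Ke = [L]/[(A′/A) − 1].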

[5] = molecular target: T1, Delta-type opioid receptor (Homo sapiens, UniProt P41143); test: Antagonist activity at human delta opioid receptor expressed in CHO cells by [35S]GTPgammaS assay; assay type: functional, cell-based; in short: as §1
[6] = Agonist activity at opioid receptor relative to U69,593; assay type: functional
[7] = molecular target: Kappa-type opioid receptor (Homo sapiens) (UniProt P41145); test: Intrinsic activity at human kappa opioid receptor expressed in CHO cells upto 10 uM by [35S]GTP-gamma-S assay; assay type: functional, cell-based
In short: (§2)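 Screened at 10 μM for agonist or inverse-agonist activity on CHO membrane homogenates expressing human δ, κ or μ receptor; 0.1 nM [35S]GTPγS, 1 μM GDP, 50 mM HEPES pH 7.4, 1 h room temperature, duplicates; bound label separated by vacuum filtration over GF-B, scintillation counted, normalized to vehicle basal binding; subtype-selective agonist run as positive control.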

[8] = molecular target: Mu-type opioid receptor (Homo sapiens) (UniProt P35372); test: Intrinsic activity at human […] mu receptor expressed in CHO cells upto 10 uM by [35S]GTP-gamma-S assay; assay type: functional, cell-based; in short: as §2
[9] = molecular target: T1, Delta-type opioid receptor; test: Intrinsic activity at human delta opioid receptor expressed in CHO cells upto 10 uM by [35S]GTP-gamma-S assay; assay type: functional, cell-based; in short: as §2
[10] = Binding affinity to opiate receptor
[11] = molecular target: T1, Delta-type opioid receptor; test: Binding affinity to delta opioid receptor

T1 sequence (P41143 whole entry): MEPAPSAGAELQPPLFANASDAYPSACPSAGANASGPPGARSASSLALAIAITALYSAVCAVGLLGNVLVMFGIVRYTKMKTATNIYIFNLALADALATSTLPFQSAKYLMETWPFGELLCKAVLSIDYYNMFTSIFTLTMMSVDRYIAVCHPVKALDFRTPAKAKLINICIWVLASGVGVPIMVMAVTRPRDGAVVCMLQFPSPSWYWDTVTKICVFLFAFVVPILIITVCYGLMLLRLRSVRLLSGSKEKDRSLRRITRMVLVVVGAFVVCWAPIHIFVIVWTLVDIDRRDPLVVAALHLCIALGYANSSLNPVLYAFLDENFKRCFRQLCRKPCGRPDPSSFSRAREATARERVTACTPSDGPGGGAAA
Chain of Kappa-type opioid receptor (Homo sapiens) (P41145 whole entry): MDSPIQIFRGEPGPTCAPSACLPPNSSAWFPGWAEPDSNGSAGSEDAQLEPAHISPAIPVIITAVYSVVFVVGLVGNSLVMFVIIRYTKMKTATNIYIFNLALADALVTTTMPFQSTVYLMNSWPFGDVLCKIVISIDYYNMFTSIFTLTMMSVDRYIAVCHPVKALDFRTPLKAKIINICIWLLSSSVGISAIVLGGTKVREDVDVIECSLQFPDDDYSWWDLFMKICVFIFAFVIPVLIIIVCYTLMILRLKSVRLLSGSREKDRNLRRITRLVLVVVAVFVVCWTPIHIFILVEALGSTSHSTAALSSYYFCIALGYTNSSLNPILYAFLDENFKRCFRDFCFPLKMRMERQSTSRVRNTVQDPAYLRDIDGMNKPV
Chain of Mu-type opioid receptor (Homo sapiens) (P35372 whole entry): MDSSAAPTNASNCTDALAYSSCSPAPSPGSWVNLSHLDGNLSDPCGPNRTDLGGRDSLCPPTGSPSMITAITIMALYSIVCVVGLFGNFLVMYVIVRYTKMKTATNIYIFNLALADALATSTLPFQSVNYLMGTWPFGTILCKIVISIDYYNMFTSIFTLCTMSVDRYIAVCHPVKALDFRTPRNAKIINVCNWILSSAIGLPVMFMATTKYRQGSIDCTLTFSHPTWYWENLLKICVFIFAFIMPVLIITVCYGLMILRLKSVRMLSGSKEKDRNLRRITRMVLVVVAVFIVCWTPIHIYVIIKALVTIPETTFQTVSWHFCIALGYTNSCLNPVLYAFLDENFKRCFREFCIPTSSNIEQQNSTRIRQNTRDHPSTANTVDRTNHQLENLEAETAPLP

Row | SMILES | Antagonist selectivity ratio [1] | Ratio Ki [2] | Ke [3] [nM] | Ke [4] [nM] | Ke [5] [nM] | Intrinsic activity [6] | Intrinsic activity [7] | Intrinsic activity [8] | Intrinsic activity [9] | IC50 [10] [nM] | Ki [11] [nM] | Emax [6] [%] | Ratio pKi [1] | Ratio pKi [2]
1 | O=c1cc(-c2ccc(O)cc2)oc2cc(O)ccc12 | 0.3 | 1.3 | 480 | 1610 | 2090 |  |  |  |  |  |  |  |  | 
2 | COc1ccc([C@@H]2CC(=O)c3c(O)cc(O)cc3O2)cc1O |  |  | > 10000 | > 10000 | > 10000 |  |  |  |  |  |  |  |  | 
3 | Oc1ccc2c3c1O[C@H]1c4[nH]c5c(c4C[C@@]4(O)[C@@H](C2)N(CC2CC2)CC[C@]314)C[C@@]1(O)[C@H]2Cc3ccc(O)c4c3[C@@]1(CCN2CC1CC1)[C@H]5O4 [NORBINALTORPHIMINE] | 520 | 580 |  |  |  |  |  |  |  |  |  |  |  | 
4 | Oc1cc(O)c2c(c1)O[C@@H](c1ccc(O)c(O)c1)[C@@H](O)C2 [(+)-EPICATECHIN] | 0.52 | 0.37 | 3020 | 5810 | 2170 | inactive |  |  |  |  |  |  |  | 
5 | CC(C)[C@@H](CN1CC[C@@](C)(c2cccc(O)c2)[C@@H](C)C1)NC(=O)[C@H]1Cc2ccc(O)cc2CN1 [JDTIC] | 1250 | 3800 |  |  |  |  |  |  |  |  |  |  |  | 
6 | O=C1C[C@@H](c2ccc(O)cc2)Oc2cc(O)cc(O)c21 [NARINGENIN] | 1.4 | 2.2 | 2300 | 1700 | 3680 |  |  |  |  |  |  |  |  | 
7 | O=C1c2c(O)cc(O)cc2O[C@H](c2ccc(O)c(O)c2)[C@H]1O [(+)-TAXIFOLIN] | 0.93 | 1.2 | 3070 | 3280 | 3820 |  |  |  |  |  |  |  |  | 
8 | O=C1CC(c2ccc(O)cc2)Oc2ccccc21 (stereo not drawn) [4'-HYDROXY-FLAVANONE] | 1.1 | 6.3 | 590 | 550 | 3490 |  |  |  |  |  |  |  |  | 
9 | O=c1cc(-c2ccc(O)cc2)oc2cc(O)cc(O)c12 [APIGENIN] | 1 | 2.4 | 410 | 410 | 970 |  | inactive | inactive | inactive |  |  |  |  | 
10 | Oc1cc(O)c2c(c1)O[C@H](c1cc(O)c(O)c(O)c1)[C@H](O)C2 [EPIGALLOCATECHIN] | 1.2 | 8 | 300 | 250 | 1990 |  | inactive | inactive | inactive |  |  |  |  | 
11 | O=C(O[C@@H]1Cc2c(O)cc(O)cc2O[C@@H]1c1ccc(O)c(O)c1)c1cc(O)c(O)c(O)c1 [EPICATECHIN GALLATE] | 0.79 | 0.89 | 1500 | 1900 | 1700 |  | inactive | inactive | inactive | 36 |  |  |  | 
12 | O=c1cc(-c2ccc(O)c(-c3c(O)cc(O)c4c(=O)cc(-c5ccc(O)cc5)oc34)c2)oc2cc(O)cc(O)c12 [AMENTOFLAVONE] | >20 | 12 | > 10000 | 490 | 6000 |  | inactive | inactive | inactive |  | 36 |  |  | 
13 | O=C(O[C@@H]1Cc2c(O)cc(O)cc2O[C@H]1c1ccc(O)c(O)c1)c1cc(O)c(O)c(O)c1 [(-)-CATECHINGALLATE] | 0.95 | 4.3 | 210 | 220 | 950 |  | inactive | inactive | inactive |  |  |  |  | 
14 | O=c1c(O[C@@H]2O[C@H](CO)[C@H](O)[C@H](O)[C@H]2O)c(-c2ccc(O)c(O)c2)oc2cc(O)cc(O)c12 [HYPEROSIDE] | 1.1 | 27 | 390 | 340 | 9070 |  |  |  |  |  |  |  |  | 
15 | Oc1cc(O)c2c(c1)O[C@@H](c1ccc(O)c(O)c1)[C@H](O)C2 [(-)-CATECHIN] | 0.67 | 0.49 | 2400 | 3600 | 1770 |  |  |  |  |  |  | 18 |  | 
16 | Oc1cc(O)c2c(c1)O[C@H](c1ccc(O)c(O)c1)[C@@H](O)C2 [CIANIDANOL] |  |  | > 10000 | 320 | 1180 | inactive |  |  |  |  |  |  | >31 | 3.7
17 | Oc1cc(O)c2c(c1)O[C@H](c1ccc(O)c(O)c1)[C@H](O)C2 |  |  |  |  |  | inactive |  |  |  |  |  |  |  | 

From ChEMBL document CHEMBL1141265, “Flavonoids as opioid receptor ligands: identification and preliminary structure-activity relationships” (J Nat Prod, 2007)
